Bioassay records from PubChem BioAssay.
This is a sample that favours compounds with a hit; in the whole collection about 2.2% have one here.
Ba/F3 V617F tox = reduce viability of Ba/F3 cells dependent on JAK2V617F | Ba/F3 EpoR-JAK2V617F viability, ATP luminescence | inhibition, % at 5.6 µM | 1.1% of 220,000 active | AID 1446;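 active means inhibition above the campaign mean plus 3 SD over all tested compounds, cut at about 24% in these data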;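 further: cytokine-independent growth of Ba/F3 cells driven by EpoR plus mutant JAK2; 0% = DMSO-treated cells and 100% = JAK inhibitor I control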
APP 5UTR inh = APP translation inhibition. SH-SY5Y APP 5'UTR-luciferase reporter, luminescence. inhibition, % at 2 µM. 0.82% of 190,000 active. AID 1285;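 active means inhibition above a set limit, derived from the sample mean plus 3 SD, cut at about 45% in these data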
BaF3 parental = parental Ba/F3 viability inhibition as JAK2V617F counter-screen; 1.1% of 220,000 active; inhibition, % at 5.6 µM; AID 1486; CellTiter-Glo ATP luminescence;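 active means inhibition above a per-campaign cutoff, the mean inhibition of all tested compounds plus 3 SD, cut at about 27% in these data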;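 further: 0% = DMSO wells and 100% = JAK Inhibitor I control wells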
IEC-6 tox = kills IEC-6 intestinal cells in KLF5 counter-screen. 0.78% of 290,000 active. inhibition, % at 5 µM. IEC-6 cytotoxicity, luminescence viability; in the data active means inhibition above about 22%;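 further: 0% = plate median of test compound wells and 100% = cytotoxic reference compound wells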
MT stabilizer = microtubule stabilization, imaging screen; HeLa tubulin immunostaining HCS, 24 h; share of cells brighter than vehicle mean+2SD; % tubulin-high responders, % at 10 µM; 0.83% of 200,000 active;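 active means plate Z-score above 3 for both tubulin-high and condensed-nucleus cell shares, with cell loss under 80%, at 10 µM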;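 further: anti alpha tubulin signal scored within the nucleus-defined area of each cell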
bCat nuc transl = modulators of beta-catenin nuclear translocation. HeLa beta-catenin nuclear translocation, immunofluorescence imaging. nuclear translocation activity, % at 5 µM. 0.3% of 190,000 active;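 active means nuclear translocation activity above 50% at 5 µM, with a well cell count of 50 or more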;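 further: per-cell ratio of nuclear to cytoplasmic median beta-catenin stain intensity; plate controls were DMSO negative control for no effect and GSK-3 inhibitor IX positive control for full effect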
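System: Human HeLa cells, endogenous beta-catenin | Compound dosing: 5 µM primary, 0.02–20 µM confirmation | Timing: 24 h compound exposure at 37°C, 5% CO2 | Measured by: Fluorescence imaging of beta-catenin antibody stain plus DAPI | Read-out basis: % activation of per-cell nuclear versus cytoplasmic median beta-catenin signal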
* = called active by the depositor; nt = not tested or not shown.

SMILES	Ba/F3 V617F tox	APP 5UTR inh	BaF3 parental	IEC-6 tox	MT stabilizer	bCat nuc transl
O=Cc1ccc2ccc3cccnc3c2n1	nt	nt	nt	2	nt	nt
COc1ccc(NC(=O)C2CCN(S(=O)(=O)c3ccc(N4CCCC4=O)cc3)CC2)c(OC)c1	nt	nt	nt	3	nt	nt
COc1cccc(Nc2nc(-c3ccc4c(c3)OCCO4)cs2)c1	-2	-162	1	2	34*	5
CC(=O)Nc1ccc(S(=O)(=O)NCCC(=O)OCC(=O)N2CCN(C(=O)c3ccco3)CC2)cc1	nt	nt	nt	-4	nt	nt
COc1ccccc1/C=C/C(=O)OCC(=O)Nc1cc(C(F)(F)F)ccc1N1CCOCC1	-2	61*	1	-2	19*	0
CCOCCCNC(=O)c1ccc2c(c1)N=C(CC)c1cc(Br)ccc1S2	92*	94*	95*	93*	5	52*
NNC(=O)Cn1c(-c2nonc2N)nc2ccccc21	-1	-10	5	-8	3	-3
CCOc1ccc(S(=O)(=O)N(CC)CC)cc1N	-1	-1	1	6	5	0
O=C(Nc1ccc(S(=O)(=O)N2CCCCC2)cc1)c1ccc(CN2CCc3ccccc3C2)cc1	30*	15	34*	12	2	4
Cc1ccc(NC(=S)N(CCCN2CCCC2)Cc2cccn2Cc2ccc(Cl)cc2)cc1C	3	-9	11	4	2	2
O=C(N/N=C/c1c(O)ccc2ccccc12)c1[nH]ncc1Br	31*	72*	35*	10	4	-2
Cc1ccc(NC(=O)NCc2cccn2C)cc1C	nt	nt	nt	2	nt	nt
CCCN1C(=O)/C(=C\C=C2\N(CC)c3ccccc3C2(C)C)SC1=S	-1	-22	3	0	27	0
COc1ccc(CNC(=O)c2ccc(Cn3cc(Br)cn3)o2)cc1	nt	nt	nt	-4	nt	nt
O=C1c2cccc3c([N+](=O)[O-])ccc(c23)C(=O)N1c1nccs1	39*	81*	32*	8	3	9
Cc1onc(-c2ccccc2)c1C(=O)OCCOc1ccccc1F	nt	nt	nt	1	nt	nt
Cc1cc(Nc2ccccc2)nc(NCc2ccccc2)n1	9	2	16	13	11	-1
Cc1ccc(NC(=O)c2ccccc2[N+](=O)[O-])nc1	2	8	-1	8	7	-2
COc1ccc(/C=N/OC(=O)Nc2ccccc2OC)cc1	10	-92	9	35*	19*	-1
O=C(CCc1ccccc1)Nc1ccc(F)cc1F	1	47*	4	1	4	-4
Clc1ccc(-c2cn(-c3ccc(Cl)cc3)c3[n+]2CCCCC3)cc1	46*	nt	62*	2	nt	1
Cn1cc(C(=O)Nc2ccc(C#N)cc2)c2ccccc2c1=O	nt	nt	nt	-2	nt	nt
COc1ccc(N2CC(O)(c3ccc(OC(F)F)cc3)[N+]3=C2CCCC3)cc1 (centres undefined)	1	9	7	5	2	0
CCC(C)(CC(=O)N(C)CCC#N)c1ccccc1 (centres undefined)	4	-12	6	2	4	-2
CN(CC(=O)Nc1cccnc1)S(=O)(=O)c1ccc(Br)cc1	nt	nt	nt	5	nt	nt
SMILES	Ba/F3 V617F tox	APP 5UTR inh	BaF3 parental	IEC-6 tox	MT stabilizer	bCat nuc transl
Cc1ccc([N+](=O)[O-])cc1N=C1C(=O)Nc2ccccc21	nt	nt	nt	6	nt	nt
Cc1cccc(CN2C(=O)N/C(=C/c3ccc(C)s3)C2=O)c1	-2	28	7	1	53*	67*
NNc1nc2sc3c(c2c(=O)n1Cc1ccccc1)CCC3	47*	nt	34*	8	nt	-2
COc1ccc(CCNC(=O)c2ccc3c(c2)NC(=O)C(CSCc2cc(C)ccc2C)N3)cc1OC (centres undefined)	nt	nt	nt	-3	nt	nt
CSc1ccccc1NC(=O)CO/N=C(\C)c1cc2ccccc2o1	-2	-27	3	36*	1	nt
CCOC(=O)C1=C(C)N(c2ccc(C)cc2)C(=O)/C1=C\c1ccc(O)c(OC)c1	-5	nt	29*	1	nt	-1
CCC(=O)NC(c1ccc(OC)cc1)c1cc(Cl)c2cccnc2c1O (centres undefined)	-2	64*	-1	2	2	0
CS(=O)(=O)Nc1ccc(S(=O)(=O)N2CCCC2)cc1	0	-4	90*	7	3	-1
O=C(NC1CCCC1)c1ccc2nc(-c3ccco3)c(-c3ccco3)nc2c1	0	-13	2	-8	5	0
Cc1ccc([N+](=O)[O-])cc1NC(=O)Nc1cccc(F)c1	40*	nt	37*	11	nt	-4
C[N+]1=C(/C=C/Nc2ccccc2Cl)C(C)(C)c2ccccc21	59*	1	63*	0	5	0
CCOc1ccc2c(c1)sc(N)[n+]2Cc1cc(C)cc2cccnc12	86*	94*	80*	76*	14*	152*
Cc1ccc(-c2nc3ccccn3c2Nc2ccccc2)o1	-2	0	92*	-3	3	1
Cc1ccc(-c2nnn(CC(=O)NC3CC4CCC3C4)n2)cc1 (centres undefined)	-1	-3	-2	-2	4	0
Cc1c(C(=O)C(=O)N2CCN(C)CC2)c2ccccc2n1C	1	-1	0	0	2	-5
COc1ccc(N2CCN(CCNS(=O)(=O)c3ccc(C)cc3)CC2)cc1	nt	nt	nt	5	nt	nt
CCCCCCCOc1ccc(OC(=O)c2cccnc2)cc1	58*	-3	44*	13	2	3
COc1ccc(/C(C)=N/NC(=O)c2cc(-c3cccnc3)nc3ccccc23)cc1	-4	-23	3	8	2	-1
CCCCCCCCCCOC(=O)C[N+](C)(C)C/C=C(/C)Cl	67*	-7	59*	2	2	nt
COc1ccc(/C=N\NC(=O)c2c(C)nc3ccc(Br)cn23)cc1	73*	89*	72*	47*	20*	53*
CCOc1ccc(S(=O)(=O)Oc2ccc3ccccc3c2)cc1	0	1	2	3	17*	1
CN(C)CCCN(C(=O)COc1ccccc1)c1nc2ccc(F)cc2s1	2	8	8	1	4	0
Cc1cc(C)nc(Nc2cccc(C(F)(F)F)c2)n1	nt	nt	nt	-15	nt	nt
CCOC(=O)CNC(=O)Cn1cnc2c(nnn2-c2ccc(F)cc2)c1=O	-4	-6	96*	2	2	1
CCCCCCCCOC(=O)C[N+](C)(C)C/C=C(/C)Cl	32*	-13	53*	-4	2	2
CCN(CC)c1ccc(NC(=O)c2ccc(=O)[nH]c2)cc1S(=O)(=O)Nc1ccccc1OC	0	8	5	3	28*	2
COc1ccc(C(C)=O)cc1COC(=O)c1ccc(N)c([N+](=O)[O-])c1	-4	6	-3	31*	2	-3
